This note sets out measurements from ChEMBL document CHEMBL3046318, “Synthesis of a combinatorial library of amides and its evaluation against the fall armyworm, Spodoptera frugiperda” (2011).

Common to all, as to assay type: functional
The subject of experiment [1] is Spodoptera frugiperda. The experiment is described as follows: Insecticidal activity against 5 day old second instar larvae of Spodoptera frugiperda (fall armyworm) measured after 48 hr topical administration. The method, boiled down:
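Topical application to second instar larvae, 1 μL per insect in acetone (control: acetone alone). About 300 mg of artificial diet supplied 1 h after application. Mortality counted at 48 h. Five replicates. Single-sample screens of mixtures were run at 2000 mg L-1, with means compared by Tukey test (P ≤ 0.05). LD50 from log dose probit lines, with Abbott correction for control mortality.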

Experiment [2] has as its system Spodoptera frugiperda. The experiment can be described thus: Insecticidal activity against pupal phase Spodoptera frugiperda (fall armyworm) assessed as mortality at 1 mg/kg compound administration with artificial diet (reference value: 13.3%). The gist of the method: (§1)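 Ingestion assay on first instar larvae (1 day old), 30 per treatment and per control. Compound was dissolved in acetone, mixed with the diet's ascorbic acid (1.8 g), dried under vacuum at 40 °C, then incorporated into a bean/wheat germ artificial diet at 1-100 mg kg-1. Mortality recorded for the larval phase, the pupal phase and the total cycle.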

Experiment [3] concerns Spodoptera frugiperda. The experiment is described as follows: Insecticidal activity against larval phase Spodoptera frugiperda (fall armyworm) assessed as mortality at 1 mg/kg compound administration with artificial diet (reference value: 6.66%). The method, boiled down: as §1
The test system of experiment [4] is Spodoptera frugiperda. The experiment is described as follows: Insecticidal activity against Spodoptera frugiperda (fall armyworm) during total cycle assessed as mortality at 10 mg/kg compound administration with artificial diet (reference value: 13.3%). The gist of the method:
as §1

Experiment [5] concerns Spodoptera frugiperda. The experiment is described as follows: Insecticidal activity against pupal phase Spodoptera frugiperda (fall armyworm) assessed as mortality at 10 mg/kg compound administration with artificial diet (reference value: 13.3%). The method, boiled down:
as §1

Experiment [6] has as its system Spodoptera frugiperda. The experiment can be described thus: Insecticidal activity against larval phase Spodoptera frugiperda (fall armyworm) assessed as mortality at 10 mg/kg compound administration with artificial diet (reference value: 6.66%). The gist of the method: as §1
Experiment [7] concerns Spodoptera frugiperda. The experiment can be described thus: Insecticidal activity against Spodoptera frugiperda (fall armyworm) during total cycle assessed as mortality at 50 mg/kg compound administration with artificial diet (reference value: 13.3%). The gist of the method: as §1
Experiment [8] has as its system Spodoptera frugiperda. The experiment is described as follows: Insecticidal activity against pupal phase Spodoptera frugiperda (fall armyworm) assessed as mortality at 50 mg/kg compound administration with artificial diet (reference value: 13.3%). The method, boiled down:
as §1

In experiment [9] the test system is Spodoptera frugiperda. The experiment is described as follows: Insecticidal activity against larval phase Spodoptera frugiperda (fall armyworm) assessed as mortality at 50 mg/kg compound administration with artificial diet (reference value: 6.66%). The gist of the method: as §1
Experiment [10] relates to Spodoptera frugiperda. The experiment can be described thus: Insecticidal activity against Spodoptera frugiperda (fall armyworm) during total cycle assessed as mortality at 100 mg/kg compound administration with artificial diet (reference value: 13.3%). The method, boiled down: as §1
The test system of experiment [11] is Spodoptera frugiperda. The experiment can be described thus: Insecticidal activity against pupal phase Spodoptera frugiperda (fall armyworm) assessed as mortality at 100 mg/kg compound administration with artificial diet (reference value: 13.3%). The gist of the method:
as §1

The subject of experiment [12] is Spodoptera frugiperda. The experiment is described as follows: Insecticidal activity against larval phase Spodoptera frugiperda (fall armyworm) assessed as mortality at 100 mg/kg compound administration with artificial diet (reference value: 6.66%). The method, boiled down: as §1
Experiment [13] deals with Spodoptera frugiperda. The experiment can be described thus: Insecticidal activity against Spodoptera frugiperda (fall armyworm) during total cycle assessed as mortality at 1 mg/kg compound administration with artificial diet (reference value: 13.3%). The method, boiled down: as §1

`O=C(c1ccc(OC(F)(F)F)cc1)N1CCCCC1` returned an LD50 in the experiment on Spodoptera frugiperda [1] of 8.15 µg/mg.

On to `O=C(/C=C/c1ccc(OC(F)(F)F)cc1)N1CCCCC1`, for which the results for the mortality at 1 mg/kg with Spodoptera frugiperda [2], in the experiment with Spodoptera frugiperda [3] and in the experiment on Spodoptera frugiperda [13] were 61.4%, 65.8% and 83.3%, respectively. The mortality (as a rule, the percentage killed) at 10 mg/kg in the experiment with Spodoptera frugiperda [4] worked out at 86.6%; in the experiment with Spodoptera frugiperda [5] it was 48.6%; with Spodoptera frugiperda [6], 63.3%. Moreover, the mortality at 50 mg/kg in the experiment on Spodoptera frugiperda [7] amounted to 93.3%; in the experiment with Spodoptera frugiperda [8], 69.4%; with Spodoptera frugiperda [9] it was 73.3%. In addition, the mortality at 100 mg/kg in the experiment with Spodoptera frugiperda [10] came out at 86.6%; in the experiment with Spodoptera frugiperda [11], 75%; in the experiment with Spodoptera frugiperda [12], 55%. In addition, the LD50 in the experiment on Spodoptera frugiperda [1] came to 0.793 µg/mg.
